Laboratory results as given in ChEMBL document CHEMBL1914380, “Polyalkoxybenzenes from plants. 5. Parsley seed extract in synthesis of azapodophyllotoxins featuring strong tubulin destabilizing activity in the sea urchin embryo and cell culture assays” (J Med Chem, 2011).
The source made the active and inactive calls. The rule behind the calls is not given here. Where a SMILES comes first, the peptide text is derived from it. The star is where a group is joined. Cbz = O=C(OCc1ccccc1)*; CH2F = FC*

What was measured:
[1] = test system: Jurkat; assay: Induction of apoptosis in human Jurkat cells assessed as hypodyploid cells at 50 nM after 48 hrs by annexin-V FITC/7-ADD staining-based flow cytometric analysis in presence of 50 uM Z-VAD-fmk pan-caspase inhibitor; assay type: functional
[2] = test system: A549; assay: Induction of apoptosis in human A549 cells assessed as late apoptotic cells at 10 to 100 nM after 48 hrs by annexin-V FITC/7-ADD staining-based flow cytometric analysis; assay type: functional, cell-based
[3] = test system: Paracentrotus lividus; assay: Antimitotic activity against Paracentrotus lividus embryo assessed as cleavage alteration treated 10 to 25 mins post fertilization followed by 45 to 60 mins before the first mitotic cycle completion by sea urchin embryo assay; assay type: functional
[4] = test system: Paracentrotus lividus; assay: Antimitotic activity against Paracentrotus lividus embryo assessed as embryo spinning treated 10 to 25 mins post fertilization followed by 45 to 60 mins before the first mitotic cycle completion by sea urchin embryo assay; assay type: functional
[5] = test system: A549; assay: Cytotoxicity against human A549 cells assessed as cell viability after 24 hrs by MTT assay; assay type: functional, cell-based; details: A549, 24 h
Method in brief: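 A549 human lung carcinoma cells; growth inhibition measured by MTT assay. IC50 derived from dose-response curves, mean ± SD of three independent experiments.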

[6] = test system: A549; assay: Induction of apoptosis in human A549 cells assessed as necrotic cells at 10 to 100 nM after 48 hrs by annexin-V FITC/7-ADD staining-based flow cytometric analysis; assay type: functional, cell-based
[7] = test system: A549; assay: Induction of apoptosis in human A549 cells assessed as early apoptotic cells at 10 to 100 nM after 48 hrs by annexin-V FITC/7-ADD staining-based flow cytometric analysis; assay type: functional, cell-based
[8] = test system: A549; assay: Inhibition of microtubule polymerization in human A549 cells assessed as total disruption of interphase microtubule network at 0.1 uM after 8 hrs by immunofluorescence microscopy; assay type: cell-based
Method in brief: (§1)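 A549 cells incubated 8 h with compound at 0.1, 0.5, 1 and 5 μM; DMSO vehicle as negative control. Microtubules labelled by indirect immunofluorescence and examined by fluorescence microscopy. Value is the concentration giving total interphase microtubule disassembly, from three independent experiments.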

[9] = test system: A549; assay: Inhibition of microtubule polymerization in human A549 cells assessed as total disruption of interphase microtubule network at 1 uM after 8 hrs by immunofluorescence microscopy; assay type: cell-based; method in brief: as §1
[10] = test system: A549; assay: Inhibition of microtubule polymerization in human A549 cells assessed as total disruption of interphase microtubule network at 5 uM after 8 hrs by immunofluorescence microscopy; assay type: cell-based; method in brief: as §1
[11] = test system: A549; assay: Cell cycle arrest in human A549 cells assessed as accumulation of cells in G2/M phase after 24 hrs by propidium iodide staining-based flow cytometry; assay type: functional; details: A549, 24 h
[12] = test system: A549; assay: Inhibition of microtubule polymerization in human A549 cells assessed as total disruption of interphase microtubule network at 0.5 uM after 8 hrs by immunofluorescence microscopy; assay type: cell-based; method in brief: as §1
[13] = test system: Paracentrotus lividus; assay: Antimitotic activity against Paracentrotus lividus embryo assessed as cleavage arrest treated 10 to 25 mins post fertilization followed by 45 to 60 mins before the first mitotic cycle completion by sea urchin embryo assay; assay type: functional
[14] = test system: Paracentrotus lividus; assay: Toxicity against Paracentrotus lividus embryo post hatching; assay type: organism-based; details: in vivo
[15] = test system: Jurkat; assay: Induction of apoptosis in human Jurkat cells assessed as procaspase-2 cleavage at 50 nM after 24 hrs by Western blotting; assay type: functional, cell-based
Method in brief: (§2)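 Jurkat cells treated at 50 nM for 24 or 48 h; untreated control, etoposide 2 μM 24 h as comparator. Total lysates prepared in SDS-Laemmli buffer and immunoblotted with monoclonal anti-caspase-9, anti-caspase-2 and anti-procaspase-8 antibodies. β-Actin served as loading control.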

[16] = test system: Jurkat; assay: Induction of apoptosis in human Jurkat cells assessed as procaspase-2 cleavage at 50 nM after 48 hrs by Western blotting; assay type: functional, cell-based; method in brief: as §2
[17] = test system: Jurkat; assay: Induction of apoptosis in human Jurkat cells assessed as reduction in procaspase-8 levels at 50 nM after 48 hrs by Western blotting; assay type: functional, cell-based; method in brief: as §2
[18] = test system: Jurkat; assay: Induction of apoptosis in human Jurkat cells assessed as procaspase-9 cleavage at 50 nM after 24 hrs by Western blotting; assay type: functional, cell-based; method in brief: as §2
[19] = test system: Jurkat; assay: Induction of apoptosis in human Jurkat cells assessed as PARP cleavage at 50 nM after 48 hrs by annexin-V FITC/7-ADD staining-based flow cytometric analysis (reference value: 6.5%); assay type: functional
[20] = test system: Jurkat; assay: Cytotoxicity against human Jurkat cells assessed as cell viability after 48 hrs by trypan blue exclusion assay; assay type: functional, cell-based
Method in brief: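 Jurkat T-leukemia cells; proliferation inhibition measured by trypan blue assay, giving IC50.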

[21] = test system: Jurkat; assay: Cell cycle arrest in human Jurkat cells assessed as accumulation of cells in G2/M phase at 25 nM after 24 hrs by propidium iodide staining-based flow cytometry; assay type: functional
Method in brief: (§3)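 Jurkat cells treated for 24 h, then stained with propidium iodide. DNA content analysed by flow cytometry for cell-cycle distribution.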

[22] = test system: Jurkat; assay: Induction of apoptosis in human Jurkat cells assessed as hypodyploid cells at 50 nM after 48 hrs by annexin-V FITC/7-ADD staining-based flow cytometric analysis (reference value: 12.2%); assay type: functional
[23] = test system: Jurkat; assay: Induction of apoptosis in human Jurkat cells assessed as procaspase-9 cleavage at 50 nM after 48 hrs by Western blotting; assay type: functional, cell-based; method in brief: as §2
[24] = test system: Jurkat; assay: Induction of apoptosis in human Jurkat cells assessed as cells with active form of caspase-3 at 50 nM after 48 hrs by annexin-V FITC/7-ADD staining-based flow cytometric analysis (reference value: 7.1%); assay type: functional
[25] = test system: Jurkat; assay: Cell cycle arrest in human Jurkat cells assessed as accumulation of cells in G0/G1 phase at 2 uM after 24 hrs by propidium iodide staining-based flow cytometry; assay type: functional
Method in brief: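 Jurkat cells treated 24 h; DNA content after propidium iodide staining measured by flow cytometry for cell cycle distribution.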

[26] = test system: Paracentrotus lividus; assay: Antimitotic activity against Paracentrotus lividus embryo assessed as larval malformation at 4 to 5 uM post hatching by microscopic analysis; assay type: functional, organism-based
Method in brief: (§4)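 P. lividus hatched blastulae exposed to compound; larval (pluteus) malformations, gastrulation and morphogenesis abnormalities, and developmental abnormalities/embryo death scored microscopically, the latter after 2.5 h of treatment.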

[27] = test system: Paracentrotus lividus; assay: Antimitotic activity against Paracentrotus lividus embryo assessed as abnormal gastrula formation at 10 to 20 uM by microscopic analysis; assay type: functional, organism-based; method in brief: as §4
[28] = test system: Paracentrotus lividus; assay: Induction of apoptosis in Paracentrotus lividus embryo assessed as developmental abnormalities at 40 to 68 uM after 2.5 hrs; assay type: functional, organism-based; method in brief: as §4
[29] = test system: Paracentrotus lividus; assay: Toxicity against Paracentrotus lividus embryo at 40 to 68 uM after 2.5 hrs; assay type: organism-based; details: in vivo; method in brief: as §4
[30] = test system: Jurkat; assay: Induction of apoptosis in human Jurkat cells assessed as reduction in procaspase-8 levels at 2 uM after 24 hrs by Western blotting; assay type: functional, cell-based
Method in brief: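 Jurkat cells treated 24 h; total lysates prepared in SDS–Laemmli sample buffer and immunoblotted with anti-procaspase-8 monoclonal antibody; β-actin as loading control.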

[31] = test system: Paracentrotus lividus; assay: Antimitotic activity against Paracentrotus lividus embryo assessed as formation of tuberculate egg at 100 nM after 6 hrs post fertilization by microscopic analysis; assay type: functional, organism-based
[32] = test system: Paracentrotus lividus; assay: Antimitotic activity against Paracentrotus lividus embryo assessed as cleavage alteration at 10 nM after 6 hrs post fertilization by microscopic analysis; assay type: functional, organism-based
[33] = test system: P388; assay: Cytotoxicity against mouse P388 cells assessed as cell viability after 48 hrs by trypan blue exclusion assay; assay type: functional, cell-based; details: P388, 48 h
[34] = test system: A549; assay: Inhibition of microtubule polymerization in human A549 cells assessed as total disruption of interphase microtubule network at > 5 uM after 8 hrs by immunofluorescence microscopy; assay type: cell-based
[35] = test system: A549; assay: Cell cycle arrest in human A549 cells at 50 uM after 24 hrs using propidium iodide staining by flow cytometry; assay type: functional, cell-based
[36] = test system: Jurkat; assay: Cell cycle arrest in human Jurkat cells assessed as accumulation of cells in G2/M phase at 20 nM after 24 hrs by propidium iodide staining-based flow cytometry; assay type: functional; method in brief: as §3

SMILES | EC [3] | EC [4] | IC50 [5] | inhibition [8] | inhibition [9] | inhibition [10] | EC50 [11] | inhibition [12] | EC [13] | further results
COC(=O)C[C@H](NC(=O)[C@H](C)NC(=O)[C@@H](NC(=O)OCc1ccccc1)C(C)C)C(=O)CF (Cbz-Val-Ala-Asp(OMe)-CH2F) | – | – | – | – | – | – | – | – | – | Activity [1]: 28.4%
COc1cc(C2C3=C(COC3=O)Nc3cc4c(cc32)OCO4)cc(OC)c1OC (stereo not given) | 50 nM | 2000 nM | 2.71 nM | Active | Active | Active | 16.2 nM | Active | 500 nM | Activity [2]: inactive; Activity [6]: Active; Activity [7]: Active
COc1cc(C2C3=C(COC3=O)Nc3cc4c(cc32)CCCC4)cc(OC)c1OC (stereo not given) | 50 nM | 100 nM | 56.5 nM | Active | Active | Active | – | Active | 200 nM | Activity [14]: Toxic
COc1cc([C@@H]2c3cc4c(cc3[C@H](O)[C@H]3COC(=O)[C@H]23)OCO4)cc(OC)c1OC [PODOFILOX] | 20 nM | 500 nM | 7.47 nM | Active | Active | Active | 16.5 nM | Active | 50 nM | Activity [15]: Active; Activity [16]: Active; Activity [17]: inactive; Activity [18]: Active; Activity [19]: 40.7%; IC50 [20]: 25 nM; Activity [21]: Active; Activity [22]: 55.6%; Activity [23]: Active; Activity [24]: 28%
COc1cc([C@@H]2c3cc4c(cc3[C@@H](O[C@@H]3O[C@@H]5CO[C@@H](C)O[C@H]5[C@H](O)[C@H]3O)[C@H]3COC(=O)[C@H]23)OCO4)cc(OC)c1O [ETOPOSIDE] | 2000 nM | >68000 nM | – | – | – | – | – | – | >68000 nM | Activity [25]: Active; Activity [26]: Active; Activity [27]: Active; Activity [28]: Active; Activity [29]: Toxic; Activity [30]: Active
COc1cc(C2C3=C(COC3=O)Nc3cc4c(cc32)OCO4)cc2c1OCO2 (racemic) | 5 nM | 50 nM | 55.2 nM | Active | Active | Active | – | Active | 50 nM | Activity [31]: Active; Activity [32]: Active
COc1ccc(C2C3=C(COC3=O)Nc3cc4c(cc32)OCO4)cc1OC (stereo not given) | 5 nM | 2000 nM | 596 nM | Active | Active | Active | 230 nM | Active | 100 nM | IC50 [33]: 131 nM
COc1cc(-c2c3c(nc4cc5c(cc24)OCO5)COC3=O)cc(OC)c1OC | >4000 nM | >4000 nM | 11900 nM | – | – | – | – | – | >4000 nM | inhibition [34]: Active; IC50 [33]: > 253000 nM; Activity [35]: inactive
COc1ccc2c(c1)NC1=C(C(=O)OC1)C2c1cc(OC)c2c(c1)OCO2 (stereo not given) | 0.5 nM | 50 nM | 15.1 nM | Active | Active | Active | – | Active | 5 nM | Activity [15]: Active; Activity [16]: Active; Activity [17]: inactive; Activity [18]: Active; Activity [19]: 38.3%; IC50 [20]: 17.5 nM; Activity [36]: Active; Activity [22]: 54.9%; Activity [23]: Active; Activity [24]: 27.8%
